Experimental data: article PMC10445456 (Virus Research, 2023)

Assays:
human CDK7 = human CDK7 (Homo sapiens, UniProt P50613); assay: qSox-IVKA of immunoprecipitated CDK7; type: biochemical
vCDK/pUL97 = biological target: T1, vCDK/pUL97 (Human cytomegalovirus, UniProt P16788); assay: qSox-IVKA of immunoprecipitated pUL97-Flag; type: biochemical, HCMV
T1 sequence (P16788 1-707): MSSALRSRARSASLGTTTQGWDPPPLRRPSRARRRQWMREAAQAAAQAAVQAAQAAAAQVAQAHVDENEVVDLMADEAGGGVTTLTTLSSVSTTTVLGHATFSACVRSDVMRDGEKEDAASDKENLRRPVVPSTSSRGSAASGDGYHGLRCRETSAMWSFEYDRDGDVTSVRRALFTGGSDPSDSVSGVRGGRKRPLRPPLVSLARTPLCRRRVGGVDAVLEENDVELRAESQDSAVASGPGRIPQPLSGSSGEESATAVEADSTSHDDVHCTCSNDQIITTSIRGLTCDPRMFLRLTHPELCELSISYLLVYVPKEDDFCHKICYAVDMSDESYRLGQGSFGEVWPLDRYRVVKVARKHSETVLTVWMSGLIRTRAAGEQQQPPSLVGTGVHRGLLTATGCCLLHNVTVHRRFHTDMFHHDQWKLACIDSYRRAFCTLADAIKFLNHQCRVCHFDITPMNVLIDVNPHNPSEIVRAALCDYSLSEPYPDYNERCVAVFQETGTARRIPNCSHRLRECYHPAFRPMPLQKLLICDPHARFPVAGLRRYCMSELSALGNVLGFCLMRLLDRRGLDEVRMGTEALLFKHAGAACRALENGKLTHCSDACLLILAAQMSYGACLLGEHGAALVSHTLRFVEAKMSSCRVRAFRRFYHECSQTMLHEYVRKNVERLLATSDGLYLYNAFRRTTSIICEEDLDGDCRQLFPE

pUL97-Flag/CDK7 = pUL97-Flag/CDK7 (Homo sapiens, UniProt P50613); assay: qSox-IVKA of coimmunoprecipitated pUL97-Flag/CDK7, pUL97-specific sensor peptide; type: biochemical, HCMV / human; conditions: 0.01 µM LDC4297
[1] = tested on: HCMV-infected HFFs (cyclin H mRNA); assay: cyclin H mRNA levels by one-step RT-qPCR in HCMV Merlin-infected HFFs; type: cell-based, human; conditions: 1 µM MBV, HCMV Merlin MOI 0.5, 7 d p.i.
CDK7 + pUL97-Flag = biological target: T2, CDK7 + pUL97-Flag (Human cytomegalovirus, UniProt P16788); assay: qSox-IVKA of CDK7 + pUL97-Flag samples, CDK7-specific sensor peptide; type: biochemical, human / HCMV; conditions: 0.35 µM MBV
T2 sequence (P16788 1-707): T1 sequence (P16788 1-707)
Summary of the method: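 293T cells were transfected with pUL97-Flag or empty vector. At 2 d p.t., CDK7 and/or pUL97-Flag were immunoprecipitated, with a mouse Fc pseudo-IP as control. Eluate in HEPES pH 7.5 enzyme buffer was added to a reaction mix (final 1.0 mM ATP, 10 mM MgCl2, 15 µM CDK7 Sox sensor peptide AQT0459). Fluorescence (Ex355/Em480) was read kinetically at 30°C for about 80 min, in triplicate. Fc/empty-vector background was subtracted and Wb normalization factors applied. Combined-IP activity was related to CDK7 single IP, or pUL97-only activity was subtracted. 0.35 µM test compound or DMSO was added to combined samples. Data are from one representative biological replicate.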

[2] = tested on: HCMV-infected TEV-1 cells (cyclin H mRNA); assay: cyclin H mRNA levels by one-step RT-qPCR in HCMV Merlin-infected TEV-1 cells; type: cell-based, human; conditions: 1 µM MBV, HCMV Merlin MOI 0.5
CDK7 pSer164 and pThr170 = assay: Wb of CDK7 T-loop phosphorylation in HCMV AD169-infected HFFs; type: cell-based, human; conditions: 0.35 µM MBV from 24 h p.i., harvested 3 d p.i., HCMV AD169 MOI 0.5
Summary of the method: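 HFFs in T75 flasks were infected 1 d after seeding with HCMV AD169, UL97 K355Δ kinase-dead mutant (MOI 0.5) or mock; inoculum was replaced after 90 min at 37°C. AD169-infected cells received 0.35 µM test compound or DMSO at 24 h p.i. Cells were harvested 3 d p.i. for SDS-PAGE/Wb with phosphosite-specific antibodies against CDK7 pSer164 and pThr170.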

human CDK7, sequence (P50613 whole entry): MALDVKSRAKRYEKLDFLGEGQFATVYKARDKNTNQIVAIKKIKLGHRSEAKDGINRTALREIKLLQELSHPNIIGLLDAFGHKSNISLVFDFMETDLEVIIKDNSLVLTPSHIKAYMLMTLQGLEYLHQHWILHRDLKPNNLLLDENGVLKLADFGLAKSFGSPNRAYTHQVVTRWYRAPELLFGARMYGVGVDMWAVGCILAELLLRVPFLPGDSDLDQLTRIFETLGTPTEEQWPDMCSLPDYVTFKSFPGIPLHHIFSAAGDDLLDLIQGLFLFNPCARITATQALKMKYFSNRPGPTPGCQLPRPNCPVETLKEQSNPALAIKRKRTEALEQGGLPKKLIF
human CDK7, sequence (P51946 whole entry partner): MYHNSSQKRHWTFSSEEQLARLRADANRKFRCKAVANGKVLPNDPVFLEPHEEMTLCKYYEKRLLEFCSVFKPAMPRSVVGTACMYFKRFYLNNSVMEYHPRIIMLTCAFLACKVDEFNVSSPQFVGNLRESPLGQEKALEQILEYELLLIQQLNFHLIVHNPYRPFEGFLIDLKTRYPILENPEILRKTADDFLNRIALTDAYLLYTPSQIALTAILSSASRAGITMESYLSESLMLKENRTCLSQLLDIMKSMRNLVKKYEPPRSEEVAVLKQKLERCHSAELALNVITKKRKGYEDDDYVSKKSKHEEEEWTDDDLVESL
human CDK7, sequence (P51948 whole entry partner): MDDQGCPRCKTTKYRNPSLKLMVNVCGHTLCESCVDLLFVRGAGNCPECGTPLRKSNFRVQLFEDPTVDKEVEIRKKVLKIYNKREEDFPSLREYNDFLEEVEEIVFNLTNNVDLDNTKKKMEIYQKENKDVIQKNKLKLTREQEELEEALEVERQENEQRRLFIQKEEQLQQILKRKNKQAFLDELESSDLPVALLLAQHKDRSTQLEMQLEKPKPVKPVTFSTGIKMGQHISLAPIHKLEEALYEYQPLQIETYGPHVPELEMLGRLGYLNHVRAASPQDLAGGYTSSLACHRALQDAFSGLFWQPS
pUL97-Flag/CDK7, sequence (P50613 whole entry): as the sequence (P50613 whole entry) above
pUL97-Flag/CDK7, sequence (P51946 whole entry partner): as the sequence (P51946 whole entry partner) above
pUL97-Flag/CDK7, sequence (P51948 whole entry partner): as the sequence (P51948 whole entry partner) above

In the case of `CC(C)c1cnn2c(NCc3ccccc3-n3cccn3)nc(OC3CCCNC3)nc12` (stereo not shown) [LDC4297], the “effect on CDK7 activity” value (human CDK7; applied concentration of LDC4297 in the IVKA (5 µM)) is reported as “completely blocked CDK7 activity”, the “inhibitory effect on pUL97 activity” value (vCDK/pUL97; 5 µM LDC4297) is reported as “did not affect pUL97 kinase activity” and the “change in pUL97 activity upon inhibition of CDK7” value (pUL97-Flag/CDK7) is reported as “no change in pUL97 activity”.

In the case of `CC(C)Nc1nc2cc(Cl)c(Cl)cc2n1[C@H]1O[C@@H](CO)[C@H](O)[C@@H]1O` [MBV, maribavir], the “effect on CDK7 activity” value (human CDK7; 0.35 µM MBV) is reported as “not inhibited”, the “reduction of the HCMV-induced increase of cyclin H mRNA levels” value [1] is reported as 28% and the “pUL97-mediated increased CDK7 kinase activity (trans-stimulation)” value (CDK7 + pUL97-Flag) is reported as “abolished”. For the same compound, the “pUL97 kinase activity reduced to” value (vCDK/pUL97; 0.35 µM) was 50%, the “reduction of the HCMV-induced increase of cyclin H mRNA levels” value [2] was 68% and the “CDK7 phosphomarkers pSer164 and pThr170” value (CDK7 pSer164 and pThr170) was “modest increase”.

With “recombinant cyclin H: recombinant human cyclin H, full-length, GST-tag, expressed in insect cells (ABIN6699744)” the “increase of in vitro kinase activity of pUL97” value (vCDK/pUL97; exogenous addition of 100 nM recombinant cyclin H) was 31.5%.
